Screening data: PubChem, Sanford-Burnham Center for Chemical Genomics
Rows were chosen to be rich in hits. Some 0.79% of all compounds tested hit in one or more screens of this group.
bIAP act: increases bovine intestinal alkaline phosphatase activity; purified bovine IAP, CDP-star luminescence, 30 min; active compounds read high; fold of DMSO-control signal, blank-subtracted; activation factor at 20 µM; 200,000 tested, 0.17% active;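 active means activation factor of 2 or more at 20 µM, a signal rise over negative controls twice the positive control's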
mIAP inh: mouse IAP inhibition. purified mouse IAP, CDP-Star luminescence, 30 min. inhibition, % at 10 µM. 330,000 tested, 0.2% active. AID 2806;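 active means inhibition of at least 40% at 10 µM in the primary screen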;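 further: plate controls were DMSO with enzyme for no effect and no enzyme wells for full effect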
bIAP inh: intestinal alkaline phosphatase (bovine) inhibition | AID 1019 | 190,000 tested, under 10 active | inhibition, % at 20 µM | purified bovine IAP, CDP-star luminescence, 30 min;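 active means over 50% inhibition of intestinal alkaline phosphatase at 20 µM in the single-dose screen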
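Incubation: 30 min reaction at room temperature / Material: purified bovine intestinal alkaline phosphatase (IAP) enzyme / Input: enzyme at 1/65,000,000 dilution / Dosing: 20 µM single dose / Signal: CDP-star luminescence signal / Reagent: CDP-star chemiluminescent phosphatase substrate, 30 µM final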
hIAP act: human IAP activation. 330,000 tested, 0.16% active. AID 2524. P09923. purified human IAP, CDP-Star luminescence, 30 min; active compounds read high; 1 = vehicle-only enzyme, 0 = enzyme-free background. activation factor at 10 µM;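 active means activation factor of the enzyme at least 2-fold when tested at 20 µM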
Target sequence (P09923 whole entry, looked up): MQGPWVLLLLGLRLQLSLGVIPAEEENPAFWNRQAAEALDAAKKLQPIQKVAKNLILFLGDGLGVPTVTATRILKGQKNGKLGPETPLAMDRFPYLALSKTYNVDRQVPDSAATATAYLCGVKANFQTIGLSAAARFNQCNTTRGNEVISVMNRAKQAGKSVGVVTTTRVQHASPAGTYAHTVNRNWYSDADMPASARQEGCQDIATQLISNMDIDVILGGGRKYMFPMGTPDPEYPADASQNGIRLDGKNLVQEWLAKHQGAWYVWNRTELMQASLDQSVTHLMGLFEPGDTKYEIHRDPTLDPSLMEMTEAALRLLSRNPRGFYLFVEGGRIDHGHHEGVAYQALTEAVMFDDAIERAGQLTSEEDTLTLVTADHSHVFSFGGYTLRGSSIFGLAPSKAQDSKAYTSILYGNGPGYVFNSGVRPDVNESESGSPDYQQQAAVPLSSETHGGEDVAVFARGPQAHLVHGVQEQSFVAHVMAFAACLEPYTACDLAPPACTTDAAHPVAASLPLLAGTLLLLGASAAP
hIAP block: human IAP inhibition; purified IAP, CDP-Star luminescence, 30 min; AID 2544; P09923; 330,000 tested, 0.12% active; inhibition, % at 10 µM;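 active means inhibition reaching a set limit with compound at 10 µM in the primary screen, cut at about 35% in these data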;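 further: plate controls were DMSO wells with enzyme for no effect and no-enzyme buffer wells for full effect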
mIAP act: increases mouse intestinal alkaline phosphatase activity; activation factor at 10 µM; 330,000 tested, 0.24% active; muIAP, CDP-Star luminescence, 30 min; active compounds read high; 1 = vehicle-only enzyme signal, 0 = enzyme-free wells;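 active means activation factor of at least 2 at 20 µM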
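Assay system: mouse IAP enzyme; Reagent: CDP-Star chemiluminescent phosphatase substrate; Compound: DMSO-dissolved test compounds; Incubation: 30 min, room temperature; Technique: luminescence from enzymatic CDP-Star hydrolysis; Controls: DMSO-only wells and no-enzyme negative control.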
The depositor's hits bear a star; i = inactive; / = not tested or not shown.

SMILES	bIAP act	mIAP inh	bIAP inh	hIAP act	hIAP block	mIAP act
COc1ccc(NC(=O)CN(C)C(=O)c2ccc(NS(=O)(=O)c3ccc(F)cc3)cc2)cc1	/	8	/	0.96	4	0.92
CC(C)CNC(=S)Nc1ccc(Oc2ccccc2)cc1	0.9	-116	5	0.93	7	2.2*
Cc1ccc2cc(/C=N/NC(=O)c3ccccc3O)c(Cl)nc2c1	2.1*	15	-107	0.88	12	0.85
COc1ccccc1NC(=S)NC1CCCCCCCCCCC1	/	-134	/	1.6	-61	2.3*
C=CCn1cc(CN2CCC(C(=O)Nc3ccc(Oc4cccnc4)cc3)CC2)c(C)n1	/	9	/	0.97	3	0.91
Cc1nnc(NC(=O)Nc2cccc(Cl)c2)s1	0.9	2	6	1.1	-13	0.98
O=C1C2CCCN2C(=O)N1CCN1CCN(CCO)CC1 (stereo unspecified)	2.7*	-5	-173	0.98	2	1
C[C@@H]1CN([C@@H](C)CO)C(=O)c2cc(NC(=O)Nc3ccccc3)ccc2O[C@H]1CN(C)C(=O)Nc1cccc2ccccc12	/	-167	/	1.1	-12	2.7*
CC(C)CNS(=O)(=O)c1ccc(NC(=O)Cn2nc(-c3ccc(F)cc3)ccc2=O)cc1	0.7	-7	27	2.8*	-180	1.1
Cc1noc(C)c1NC(=O)Nc1cccc2c1O[C@@H](CN(C)Cc1ccc3c(c1)OCO3)[C@@H](C)CN([C@H](C)CO)C2=O	/	-3	/	1	0	1
Cn1c(=O)[nH]c(=O)c2c1nc(N1CCCCCC1)n2CCCSc1nc2ccccc2o1	6.8*	-9	i	1	-1	1.1
CC(C)CNC(=S)NC1CC2CCCC(C1)N2Cc1ccco1 (stereo unspecified)	1	-26	5	1.2	-16	1.3
NC1=NC2(CCCCC2)n2c(nc3ccccc32)N1	2.2*	-4	-117	0.99	1	1
N#C/C(=C/c1ccc(-c2ccc(S(N)(=O)=O)cc2)o1)c1nc2ccccc2s1	1	57*	-4	0.91	9	0.43
Cc1ccc(-c2c(C(=O)N/N=C/c3c[nH]c4ccccc34)nnn2-c2nonc2N)cc1	/	6	/	0.92	8	0.94
COc1ccc(Cl)cc1NC(=S)NCCO	1	4	0	1.1	-7	0.96
O=c1cc(-c2ccccc2)oc2cc(O)c(O)c(O)c12	/	5	/	1.2	-22	0.95
Cc1cccc(NS(=O)(=O)c2ccc3[nH]c(=O)oc3c2)c1C	/	2	/	1.1	-8	0.98
CCn1cc(C(=O)N[C@H](C(=O)NCCCn2ccnc2)C(C)C)c(=O)c2cc3c(cc21)OCO3	/	2	/	1.3	-33	0.98
CC(C)NC(=O)N(C)C[C@H]1Oc2ccc(NC(=O)Nc3ccc4c(c3)OCO4)cc2C(=O)N([C@H](C)CO)C[C@@H]1C	/	-25	/	1.2	-18	1.3
O=S(=O)(c1ccc2c(c1)OCCO2)N1CCC(n2nnc3cc(F)ccc32)CC1	2.1*	-5	-113	0.91	9	1.1
COc1ccc(/C=N/Nc2cc(=O)n(C)c(=O)n2C)cc1OC	2*	-2	-96	1.2	-18	1
CCN(CC)CCn1c(NCc2nc3ccccc3n2Cc2ccccc2)nc2ccccc21	2*	-45	-101	0.96	4	1.4
CCN1C(=O)c2ccc(C(=O)Nc3c(C)cc(C)cc3C)cc2C1=O	/	-5	/	1.2	-21	1.1
COc1ccc(-n2cc(CNCCc3ncc(C)[nH]3)c(-c3ccccc3Cl)n2)cc1	2.4*	-8	-141	1.3	-33	1.1
SMILES	bIAP act	mIAP inh	bIAP inh	hIAP act	hIAP block	mIAP act
Cc1ccc(C(=O)CSc2nc(C)cc(=O)[nH]2)cc1	1.1	-5	-8	0.96	4	1
O=C1NC(=S)S/C1=C/c1ccc(N2CCOCC2)o1	1	53*	-2	0.85	15	0.47
Cc1ccc(NC(=S)NC2CC3CCC(C2)N3Cc2ccco2)cc1C (stereo unspecified)	1	-42	0	1.2	-19	1.4
N#Cc1c(SCC(=O)Nc2ccc(C(F)(F)F)cc2)sc2c(O)cc(=O)[nH]c12	/	32	/	0.95	5	0.68
CC(=O)c1ccc(OCc2ccc(Oc3c(Cl)cccc3[N+](=O)[O-])cc2)cc1	0.9	10	9	3*	-204	0.9
COC1=C/C(=C/c2c(N)n3c(nc2=O)sc2cc(S(C)(=O)=O)ccc23)C=CC1=O	/	26	/	0.71	29	0.74
